Test results: ChEMBL document CHEMBL5674880 (PLoS One, 2018)

Key:
Assay type in all cases: functional, cell-based
HepG2 = experiment: Antiproliferative activity against human HepG2 cells
DMS-53 = experiment: Antiproliferative activity against human DMS-53 expressing wild-type KRAS
How it was run: (§1)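 Proliferation of human lung cancer cell lines (NSCLC and others) with KRAS mutant or wild-type status. Compound was tested at concentrations up to 25 µM.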

A549 = experiment: Antiproliferative activity against human A549 cells expressing KRAS G12S mutant; how it was run: as §1
NCI-H23 = experiment: Antiproliferative activity against human NCI-H23 cells expressing KRAS G12C mutant; how it was run: as §1
NCI-H441 = experiment: Antiproliferative activity against human NCI-H441 cells expressing KRAS G12V mutant; how it was run: as §1
NCI-H2122 = experiment: Antiproliferative activity against human NCI-H2122 cells expressing KRAS G12C mutant; how it was run: as §1
SK-LU-1 = experiment: Antiproliferative activity against human SK-LU-1 cells expressing KRAS G12D mutant
COR-L105 = experiment: Antiproliferative activity against human COR-L105 cells expressing wild-type KRAS; how it was run: as §1
SW1573 = experiment: Antiproliferative activity against human SW1573 cells expressing KRAS G12C mutant
SHP77 = experiment: Antiproliferative activity against human SHP77 cells expressing KRAS G12V mutant
DMS-153 = experiment: Antiproliferative activity against human DMS-153 cells expressing wild-type KRAS; how it was run: as §1
COR-L88 = experiment: Antiproliferative activity against human COR-L88 cells expressing wild-type KRAS; how it was run: as §1
NCI-H2029 = experiment: Antiproliferative activity against human NCI-H2029 cells expressing wild-type KRAS; how it was run: as §1
NCI-H2081 = experiment: Antiproliferative activity against human NCI-H2081 cells expressing wild-type KRAS; how it was run: as §1
5637 [1] = experiment: Antiproliferative activity against human 5637 cells in 2D growth culture
How it was run: (§2)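 2D monolayer proliferation screen across the 240-line Eurofins Oncopanel of human cancer cell lines (mycoplasma-negative, STR-verified). Compound was titrated to a highest tested concentration of 25 μM. Values are the mean of three replicates.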

[2] = Antiproliferative activity against human A7 cells in 2D growth culture; how it was run: as §2
AGS = experiment: Antiproliferative activity against human AGS cells in 2D growth culture; how it was run: as §2
[3] = Antiproliferative activity against human BC1 cells in 2D growth culture; how it was run: as §2
[4] = Antiproliferative activity against human SK-N-BE(2)-C cells in 2D growth culture
How it was run: (§3)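 2D monolayer culture in the Eurofins Oncopanel of 240 cancer cell lines (mycoplasma negative, STR verified). Compound dosed across a concentration series with a top concentration of 25 μM. Each value is the mean of three replicates.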

C32 [5] = experiment: Antiproliferative activity against human C32 cells in 2D growth culture; how it was run: as §2
[6] = Antiproliferative activity against human C4-1 cells in 2D growth culture; how it was run: as §2
DB = experiment: Antiproliferative activity against human DB cells in 2D growth culture; how it was run: as §2
DK-MG = experiment: Antiproliferative activity against human DK-MG cells in 2D growth culture; how it was run: as §2
DOHH-2 = experiment: Antiproliferative activity against human DOHH-2 cells in 2D growth culture; how it was run: as §2
EB-3 = experiment: Antiproliferative activity against human EB-3 cells in 2D growth culture; how it was run: as §2
EM-2 = experiment: Antiproliferative activity against human EM-2 cells in 2D growth culture; how it was run: as §2
ES-2 [7] = experiment: Antiproliferative activity against human ES-2 cells in 2D growth culture; how it was run: as §2
H4 = experiment: Antiproliferative activity against human H4 cells in 2D growth culture; how it was run: as §2
HLE = experiment: Antiproliferative activity against human HLE cells in 2D growth culture; how it was run: as §2
[8] = Antiproliferative activity against human HLF cells in 2D growth culture; how it was run: as §2
HOS = experiment: Antiproliferative activity against human HOS cells in 2D growth culture; how it was run: as §2
Hs 766 [9] = experiment: Antiproliferative activity against human Hs 766T cells in 2D growth culture; how it was run: as §2
HT = experiment: Antiproliferative activity against human HT cells in 2D growth culture; how it was run: as §2
HT-3 [10] = experiment: Antiproliferative activity against human HT-3 cells in 2D growth culture; how it was run: as §2
J82 [11] = experiment: Antiproliferative activity against human J82 cells in 2D growth culture; how it was run: as §2
JAR [12] = experiment: Antiproliferative activity against human JAR cells in 2D growth culture; how it was run: as §2
KLE = experiment: Antiproliferative activity against human KLE cells in 2D growth culture; how it was run: as §2
[13] = Antiproliferative activity against human MT-3 cells in 2D growth culture; how it was run: as §2
MX1 = experiment: Antiproliferative activity against human MX1 cells in 2D growth culture; how it was run: as §2
PC-3 [14] = experiment: Antiproliferative activity against human PC-3 cells in 2D growth culture; how it was run: as §2
RD [15] = experiment: Antiproliferative activity against human RD cells in 2D growth culture; how it was run: as §2
RKO [16] = experiment: Antiproliferative activity against human RKO cells in 2D growth culture; how it was run: as §2
SH-4 [17] = experiment: Antiproliferative activity against human SH-4 cells in 2D growth culture; how it was run: as §3
SR = experiment: Antiproliferative activity against human SR cells in 2D growth culture; how it was run: as §3
T-24 = experiment: Antiproliferative activity against human T24 cells in 2D growth culture; how it was run: as §3
U-266 = experiment: Antiproliferative activity against human U266B1 cells in 2D growth culture; how it was run: as §3
Y79 [18] = experiment: Antiproliferative activity against human Y79 cells in 2D growth culture; how it was run: as §3
5637 [19] = experiment: Antiproliferative activity against human 5637 cells in 3D growth culture
How it was run: (§4)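 3D proliferation in the Eurofins Oncopanel, with a panel of 140 human cancer cell lines grown in Matrigel. The highest concentration tested was 25 μM. Each value is the mean of three replicates.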

[20] = Antiproliferative activity against human SK-N-BE(2)-C cells in 3D growth culture
How it was run: (§5)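 3D growth in matrigel, within a 140-cell-line panel of the Eurofins Oncopanel (mycoplasma negative, STR verified). Compound dosed across a concentration series with a top concentration of 25 μM. Each value is the mean of three replicates.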

C32 [21] = experiment: Antiproliferative activity against human C32 cells in 3D growth culture; how it was run: as §4
[22] = Antiproliferative activity against human C4-1 cells in 3D growth culture; how it was run: as §4
ES-2 [23] = experiment: Antiproliferative activity against human ES2 cells in 3D growth culture; how it was run: as §4
[24] = Antiproliferative activity against human HLF cells in 3D growth culture; how it was run: as §4
Hs 766 [25] = experiment: Antiproliferative activity against human Hs766T cells in 3D growth culture; how it was run: as §4
HT-3 [26] = experiment: Antiproliferative activity against human HT-3 cells in 3D growth culture; how it was run: as §4
J82 [27] = experiment: Antiproliferative activity against human J82 cells in 3D growth culture; how it was run: as §4
JAR [28] = experiment: Antiproliferative activity against human JAR cells in 3D growth culture; how it was run: as §4
[29] = Antiproliferative activity against human MT-3 cells in 3D growth culture; how it was run: as §4
PC-3 [30] = experiment: Antiproliferative activity against human PC-3 cells in 3D growth culture; how it was run: as §4
RD [31] = experiment: Antiproliferative activity against human RD cells in 3D growth culture; how it was run: as §4
RKO [32] = experiment: Antiproliferative activity against human RKO cells in 3D growth culture; how it was run: as §5
SH-4 [33] = experiment: Antiproliferative activity against human SH-4 cells in 3D growth culture; how it was run: as §5
Y79 [34] = experiment: Antiproliferative activity against human Y79 cells in 3D growth culture; how it was run: as §5

Measured: IC50

N[C@H]1CC[C@H](S(=O)(=O)N2[C@@H]3CC[C@H]2C[C@@H](NC(=O)c2cc(C4CC4)on2)C3)CC1
> 20 µM: DMS-53 | A549 | NCI-H23 | NCI-H441 | NCI-H2122 | SK-LU-1 | COR-L105 | SW1573 | SHP77 | DMS-153 | COR-L88 | NCI-H2029 | NCI-H2081
> 40 µM: HepG2
> 25 µM: all other assays above
